# Screens from PubChem.
# NR2E3 ag-1: activates human NR2E3 receptor; Q9Y5X4; CHO-S Gal4-NCOR/VP16-NR2E3 two-hybrid, luciferase; inhibition of corepressor binding, % at 3.98 µM; 360,000 compounds, 0.35% hits; AID 602229;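 active = inhibition above the mean of all tested compounds plus 3 SD, cut at about 70% in these data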;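 also: higher means lower luciferase signal from less NR2E3 corepressor binding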
# Target sequence (Q9Y5X4 whole entry, looked up, the tested form may be a part): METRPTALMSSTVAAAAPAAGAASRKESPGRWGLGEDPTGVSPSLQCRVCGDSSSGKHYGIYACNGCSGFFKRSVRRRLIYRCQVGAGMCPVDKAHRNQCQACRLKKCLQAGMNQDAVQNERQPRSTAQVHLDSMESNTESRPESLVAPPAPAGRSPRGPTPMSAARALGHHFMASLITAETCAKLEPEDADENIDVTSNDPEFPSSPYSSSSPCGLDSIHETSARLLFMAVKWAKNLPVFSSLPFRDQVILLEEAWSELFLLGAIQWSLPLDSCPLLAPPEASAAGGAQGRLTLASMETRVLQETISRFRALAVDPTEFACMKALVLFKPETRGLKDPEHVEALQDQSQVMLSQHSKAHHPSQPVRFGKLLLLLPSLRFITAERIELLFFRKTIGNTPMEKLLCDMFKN
# NR2E3 ag-2: agonists of human nuclear receptor NR2E3; Q9Y5X4; GST-NR2E3/biotin-RetCOR TR-FRET, 1536-well; inhibition of corepressor binding, % at 4.78 µM; 320,000 compounds, 0.12% hits;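 active = percent inhibition above the cutoff of mean plus 3 SD of all tested compounds, set per screening campaign, cut at about 20% in these data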
#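 Material: NR2E3–RetCOR corepressor complex / Amount: 1.35 nM GST-NR2E3 / Medium: Tris pH 7.5 / Compound: single nominal compound dose of 4.8 µM / Incubation: 5 h at 4 °C / Technique: TR-FRET, Eu(K)-anti-GST donor, streptavidin-D2 acceptor, ex 340, em 617/671 nm / Read-out basis: percent loss of FRET ratio relative to control wells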
# NR1D1 modulator: modulates human Rev-erb alpha binding to DNA; P20393; Rev-erbα–FITC-DNA binding, fluorescence polarization, 90 min; activity, % at 10 µM; 370,000 compounds, 0.79% hits;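 active = activity above about 14%, limit read from the data; passing the limit was not always enough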
# PG9 binder: small molecules binding HIV-1 gp120 antibody PG9; TR-FRET gp120-PG9 antibody binding; inhibition, % at 6.7 µM; 360,000 compounds, 0.43% hits; AID 624416; in the data active = inhibition above about 8.5%
# NR1D1 mod conf: Rev-erb alpha (human) modulation, hit confirmation; Rev-erb alpha FITC-DNA binding, fluorescence polarization, 90 min; 3,000 compounds, 61% hits; activation, % at 25 µM; shares compounds with NR1D1 modulator;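 active = activation at or above a set limit, or at least 3 SD above the negative control mean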
# RORg counter: RORgamma DNA-binding activity, dose-response counter-screen | shares compounds with NR1D1 modulator | purified RORgamma protein-FITC-DNA binding, fluorescence polarization | IC50, µM | 910 compounds, 8% hits | AID 1259320;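 active = Compounds whose fitted half-maximal concentration for disrupting protein-DNA binding is below 10 micromolar; the record names Rev-erb in its text, so the target is in doubt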
# Hits are given with their value; i = inactive; nt = not tested or not shown. Hits are enriched below; roughly 1.4% of the tested compounds scored in any of these assays.
SMILES,NR2E3 ag-1,NR2E3 ag-2,NR1D1 modulator,PG9 binder,NR1D1 mod conf,others
CN1/C(=C/C(=O)c2ccc(Cl)cc2)Sc2cc3c(cc21)OCO3,i,i,i,i,nt,
COC(=O)[C@]12C[C@H](CC(=O)N3CCC(c4ccccc4)CC3)C(=O)N(Cc3cccc4ccccc34)C1=C[C@H](C1CCCC1)O[C@@H]2C,nt,nt,i,nt,nt,
Cc1noc(NS(=O)(=O)c2ccc(NC(=O)CSc3nc4c(cc3C#N)CCC4)cc2)c1C,i,i,i,i,nt,
COCCN(C(=O)COc1ccc(Cl)cc1)c1nnc(-c2cccnc2)s1,i,i,24.2,i,i,
COc1cc(C2C=C(C34CC5CC(CC(C5)C3)C4)NC(=S)N2)cc(OC)c1OC (stereo unspecified),i,i,i,i,nt,
Cc1cccc(C(=O)Nc2ccc(N3CCN(c4ccc(C(F)(F)F)cn4)CC3)nc2)c1,i,i,65,i,i,
CCCSc1nc(SCC(=O)NCc2ccccc2)c2c3c(sc2n1)COC(C)(CC)C3 (stereo unspecified),i,i,77,i,78,RORg counter=i
COC(CNC(=O)c1ccc2nc(-c3cccs3)c(-c3cccs3)nc2c1)OC,i,i,26.6,i,i,
CC(=O)Nc1ccc(S(=O)(=O)NCCSCc2cccc(Cl)c2)cc1,i,i,i,i,nt,
CC1(C)Cc2c(sc3nnn(Cc4ccc(Cl)cc4)c(=O)c23)CO1,i,i,i,i,nt,
C=CCNc1nc(NCc2ccc(NC(C)=O)cc2)c2sc(-c3ccccc3)cc2n1,i,nt,65,i,76,RORg counter=i
CCOC(=O)c1sc2nc(C)c3c(c2c1N)CC(C)(C)OC3,i,i,i,i,nt,
Cc1ccc(-c2nnc(N3CCN(C(=O)CN4C(=O)c5ccccc5C4=O)CC3)c3ccccc23)cc1,i,i,25,i,i,
CCC(C)CNC(=O)c1cn(C(C)c2ccccc2)nn1 (stereo unspecified),nt,nt,i,nt,nt,
Cc1nc(-c2ccc(S(=O)(=O)Nc3cccc(Cl)c3)cc2)co1,i,i,i,i,nt,
CCOc1ccc(N(CC(=O)Nc2c(C)n(C)n(-c3ccccc3)c2=O)S(=O)(=O)c2ccc(C)c(C)c2)cc1,nt,nt,i,nt,nt,
CC(=O)c1sc(NC(=O)c2cccc(N3C(=O)CCC3=O)c2)nc1-c1ccccc1,i,i,43,i,28,
CCOC(=O)c1ccccc1NC(=O)c1cncc(Br)c1,i,nt,94,i,77,RORg counter=i
COc1cc(OC)cc(-n2c3nc4ccccc4nc3c3c(=O)n(CC4CCCO4)cnc32)c1 (stereo unspecified),nt,i,300,i,142,RORg counter=i
COc1cc(/C=N/NC(=O)c2cc(C3CC3)[nH]n2)ccc1O,i,i,i,i,nt,
Cc1[nH]nc(NCCO)c1[N+](=O)[O-],i,i,i,i,nt,
COc1cc2c(C)nc3c(c(C)nn3-c3ccccc3)c2cc1OC,i,i,20.8,i,i,
Cc1cc(C)nc(NS(=O)(=O)c2ccc(N/C=C/C(=O)c3ccc(Cl)c(Cl)c3)cc2)n1,i,i,31.9,i,19.1,
O=C(Nc1ccccc1[N+](=O)[O-])NC1CCCCN(Cc2ccc(Cl)cc2)C1=O (stereo unspecified),nt,nt,i,nt,nt,
CCOC(=O)N1CCC(NC(=O)c2cc(C)c3c(C)nn(-c4ccccc4)c3n2)CC1,i,i,19,i,i,
SMILES,NR2E3 ag-1,NR2E3 ag-2,NR1D1 modulator,PG9 binder,NR1D1 mod conf,others
CN(CCc1ccccn1)C(=O)c1ccc2c(c1)ncn2C1CCCCC1,nt,nt,i,nt,nt,
COc1cc(C(=O)N(Cc2ccco2)Cc2cc3ccccc3[nH]c2=O)cc(OC)c1OC,i,i,i,i,nt,
CN(Cc1ccco1)C(=O)Cn1c(=O)oc2cc(S(=O)(=O)NCc3ccccc3)ccc21,i,i,i,i,nt,
N#Cc1cc2c(nc1SCc1ccccc1)CCC2,i,i,45,i,25,
NS(=O)(=O)c1ccc(CCNc2ccccc2[N+](=O)[O-])cc1,i,i,21,i,i,
CCc1ccc2nc(NC(=O)C3CCN(c4ncnc5sc(C)c(C)c45)CC3)sc2c1,i,i,21,i,19,
COc1ccc(-c2nc3ccc(C(=O)NCC(OC)OC)cc3nc2-c2ccc(OC)c(OC)c2)cc1OC,i,i,i,i,nt,
COc1ccccc1NC(=O)c1sc2ncn(CC(=O)N3CCC(C)CC3)c(=O)c2c1C,i,i,i,i,nt,
CCc1cc2cccc(C)c2nc1SCC(=O)NC1CCCC1,i,i,21,i,i,
CCc1nnn2c1Cn1c3ccccc3c(=O)n1[C@@H](C(C)C)C2,nt,nt,i,nt,nt,
CCCC/C=C1/[C@H](c2ccccc2)N(C)C2=N[C@@H](c3ccccc3)CC(=O)N21,nt,nt,i,nt,nt,
COc1ccc2c(c1)C=C(CN1CCC(CO)(CCc3ccccc3)CC1)CO2,i,i,i,i,nt,
COc1cc(C(=O)OCc2cc3ccccc3[nH]c2=O)cc(OC)c1OC,i,i,45,i,30,
c1ccc(Nc2nc(-c3ccncc3)nc3ccccc23)cc1,i,i,30,i,23,
COc1ccc(-c2c(C#N)c(SCC(N)=O)nc3c2CCCC3)cc1,i,i,67.6,i,37.3,RORg counter=i
COc1ccc(C(=O)Nc2ccc3c(c2)C(=O)c2ccccc2C3=O)cc1OC,i,i,i,i,nt,
COc1ccc(-c2cc(-c3cccnc3)c(C#N)c(N)n2)cc1,i,i,40,i,36,RORg counter=i
CCCCCCCCN1C(=O)[C@@H](CC(=O)NCCCOCCCC)C[C@@]2(C(=O)OC)C1=C[C@H](COCc1ccccc1)O[C@@H]2C,nt,nt,i,nt,nt,
C[C@@H]1OC(c2ccccc2)N(C)[C@H]2C[C@H]3c4[nH]c5cccc(-c6ccccc6)c5c4CCN3C[C@@H]12 (stereo partly specified),nt,nt,i,nt,nt,
O=C1c2cccc3cccc(c23)C(=O)N1OS(=O)(=O)c1ccc(Cl)cc1,i,i,22,i,i,
Cc1ccc(S(=O)(=O)Nc2ccc3c(c2)n(C)c(=O)n3C)cc1,i,i,i,i,nt,
CN(C)c1ccc(N=Nc2ccccc2C(=O)OCC(=O)N2CCCCCC2)cc1,i,i,27,i,35,RORg counter=i
C[C@H]1COc2cc(Br)ccc2S(=O)(=O)N1Cc1cn(CCC2OCCO2)nn1,nt,nt,i,nt,nt,
Cn1c(=O)c(NCCO)c2c3c(cccc31)C(=O)c1ccccc1-2,i,i,100.7,i,118.3,RORg counter=i
Cc1ccc2c(C(=O)CSc3ccccc3)c(C)[nH]c2c1,i,i,30.3,i,28.2,
SMILES,NR2E3 ag-1,NR2E3 ag-2,NR1D1 modulator,PG9 binder,NR1D1 mod conf,others
O[C@H]1C[C@H](c2ccccc2)N(Cc2cccs2)C[C@@H]1n1cc(C2CC2)nn1,i,nt,18,i,i,
CN(C)c1ccc(N=Nc2ccccc2C(=O)OCC(=O)N2CCCC2)cc1,i,i,36,i,40,RORg counter=1.2
Nc1cc(=O)[nH]c(SCc2cccc3ccccc23)n1,i,i,i,i,nt,
CC1Cc2cc(/C=C3/SC(=S)NC3=O)ccc2O1 (stereo unspecified),i,i,i,i,nt,
Cc1ccc2c(n1)sc1c(-c3ccccc3)c(C#N)c(N)nc12,i,i,49.0,i,38.0,RORg counter=i
Nc1ccc(N2CCCCC2)c(S(=O)(=O)Nc2ccccc2Cl)c1,i,i,i,i,nt,
